{"source": "ChEMBL document CHEMBL1138683", "about": "(J Med Chem, 2004)", "key": {"[1]": {"system": "Mus musculus", "assay": "Anti convulsant activity administered intra peritoneally to mouse at maximal electroshock test at 0.5 hr after the drug administered with dose of 300 mg/kg; 1/1= No of animals protected /No of animals tested", "assay_type": "functional"}, "[2]": {"system": "Rattus norvegicus", "assay": "Anticonvulsant activity after oral administration of 30 mg/kg dose after 2 hr in rats; ++++ means 100% of the animals protected", "assay_type": "functional, organism-based", "set-up": "dose 30 mg/kg", "procedure,_shortened": "(§1)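 Oral dosing of rats at a single dose, compound dissolved or suspended in 0.5% methylcellulose. Protection in the MES or scMet test checked 15 min, 30 min, 1 h, 2 h and 4 h after dosing. Scored as 25/50/75/100% of animals protected (+ to ++++), – for none.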"}, "[3]": {"assay": "Anti convulsant activity administered intra peritoneally to mouse for toxicity at 4 hr with dose of 100 mg/kg; 0/4= No of animals exhibiting toxicity /No of animals tested", "assay_type": "organism-based", "set-up": "dose 100 mg/kg", "settings": "in vivo, ip"}, "[4]": {"system": "Mus musculus", "assay": "Anti convulsant activity administered intra peritoneally to mouse at maximal electroshock test at 0.5 hr after the drug administered with dose of 100 mg/kg; 3/3= No of animals protected /No of animals tested", "assay_type": "functional"}, "[5]": {"system": "Mus musculus", "assay": "Quantitative Anticonvulsant activity administered intraperitoneally to mouse for protective index in subcutaneous metrazol test", "assay_type": "functional", "procedure,_shortened": "(§2)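 Mice dosed intraperitoneally with compound dissolved or suspended in 0.5% methylcellulose (0.01 mL per gram body weight). […] Protective index calculated as TD50/ED50 for each seizure test.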"}, "[6]": {"system": "Mus musculus", "assay": "Anti convulsant activity administered intra peritoneally to mouse for subcutaneous metrazol test at 4 hr after the drug administered with dose of 30 mg/kg; 0/1= No of animals protected /No of animals tested", "assay_type": "functional", "settings": "route intraperitoneal"}, "[7]": {"system": "Mus musculus", "assay": "Quantitative Anticonvulsant activity administered intraperitoneally to mouse for maximal electro shock test; The interval in parenthesis stands for 95% confidence interval", "assay_type": "functional", "settings": "ip", "procedure,_shortened": "as §2"}, "[8]": {"system": "Rattus norvegicus", "assay": "Anticonvulsant activity after oral administration of 30 mg/kg dose after 1 hr in rats; +++ means 75% of the animals protected", "assay_type": "functional, organism-based", "set-up": "dose 30 mg/kg", "procedure,_shortened": "as §1"}, "[9]": {"system": "Rattus norvegicus", "assay": "Quantitative Anticonvulsant activity administered orally to rat for subcutaneous metrazol test", "assay_type": "functional", "procedure,_shortened": "(§3)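 Oral dosing in rats with compound dissolved or suspended in 0.5% methylcellulose (0.04 mL per 10 g body weight). […] Protective index taken as TD50/ED50 for each test.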"}, "[10]": {"system": "Mus musculus", "assay": "Quantitative Anticonvulsant activity administered intraperitoneally to mouse for protective index in maximal electro shock test;TD50/ED50", "assay_type": "functional", "procedure,_shortened": "as §2"}, "[11]": {"system": "Rattus norvegicus", "assay": "Quantitative Anticonvulsant activity administered orally to rat at maximal electro shock test; the interval in parenthesis stands for 95% confidence interval", "assay_type": "functional", "settings": "po", "procedure,_shortened": "as §3"}, "[12]": {"system": "Mus musculus", "assay": "Anti convulsant activity administered intra peritoneally to mouse for subcutaneous metrazol test at 4 hr after the drug administered with dose of 100 mg/kg; 0/1= No of animals protected /No of animals tested", "assay_type": "functional"}, "[13]": {"system": "Mus musculus", "assay": "Anti convulsant activity administered intra peritoneally to mouse at maximal electroshock test at 4 hr after the drug administered with dose of 300 mg/kg; 1/1= No of animals protected /No of animals tested", "assay_type": "functional"}, "[14]": {"system": "Rattus norvegicus", "assay": "Quantitative Anticonvulsant activity administered orally to rat for protective index in subcutaneous metrazol test", "assay_type": "functional", "procedure,_shortened": "as §3"}, "[15]": {"system": "Mus musculus", "assay": "Anti convulsant activity administered intra peritoneally to mouse at maximal electroshock test at 4 hr after the drug administered with dose of 100 mg/kg; 0/3= No of animals protected /No of animals tested", "assay_type": "functional"}, "[16]": {"system": "Rattus norvegicus", "assay": "Anticonvulsant activity after oral administration of 50 mg/kg dose after 30 min in rats; ++ means 50% of the animals protected", "assay_type": "functional, organism-based", "set-up": "dose 50 mg/kg", "procedure,_shortened": "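Rats dosed orally with compound dissolved or suspended in 0.5% methylcellulose (0.04 mL per 10 g body weight). Anticonvulsant protection (MES or scMet) and toxicity scored at 15 min, 30 min, 1 h, 2 h and 4 h after dosing. Graded in steps of 25% of animals protected or showing toxicity.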"}, "[17]": {"assay": "Anti convulsant activity administered intra peritoneally to mouse for toxicity at 0.5 hr with dose of 300 mg/kg; 0/4= No of animals exhibiting toxicity /No of animals tested", "assay_type": "organism-based", "set-up": "dose 300 mg/kg", "settings": "in vivo, ip"}, "[18]": {"system": "Mus musculus", "assay": "Anti convulsant activity administered intra peritoneally to mouse at maximal electroshock test at 4 hr after the drug administered with dose of 30 mg/kg; 0/1= No of animals protected /No of animals tested", "assay_type": "functional"}, "[19]": {"system": "Mus musculus", "assay": "Anti convulsant activity administered intra peritoneally to mouse for subcutaneous metrazol test at 4 hr with dose of 300 mg/kg; 3/5= No of animals protected /No of animals tested", "assay_type": "functional"}, "[20]": {"system": "Mus musculus", "assay": "Anti convulsant activity administered intra peritoneally to mouse at maximal electroshock test at 0.5 h after the drug administered with dose of 30 mg/kg; 0/1= No of animals protected /No of animals tested", "assay_type": "functional"}, "[21]": {"assay": "Quantitative Anticonvulsant activity administered intraperitoneally to mouse for toxicity", "settings": "in vivo, ip", "procedure,_shortened": "as §2"}, "[22]": {"system": "Rattus norvegicus", "assay": "Anticonvulsant activity after oral administration of 30 mg/kg dose after 15 min in rats;+means 25% of the animals protected", "assay_type": "functional, organism-based", "set-up": "dose 30 mg/kg", "procedure,_shortened": "as §1"}, "[23]": {"system": "Mus musculus", "assay": "Anticonvulsant activity administered intraperitoneally to mouse for toxicity at 4 hr with dose of 30 mg/kg", "assay_type": "functional", "settings": "route intraperitoneal", "procedure,_shortened": "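Mice given compound i.p. at 30, 100 or 300 mg/kg, dissolved or suspended in 0.5% methylcellulose. Toxicity scored 0.5 h and 4 h after dosing, recorded as number of animals showing toxicity per number tested.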"}, "[24]": {"assay": "Anti convulsant activity administered intra peritoneally to mouse for toxicity at 0.5 hr with dose of 30 mg/kg; 0/4= No of animals exhibiting toxicity /No of animals tested", "assay_type": "organism-based", "set-up": "dose 30 mg/kg", "settings": "in vivo, ip"}, "[25]": {"system": "Mus musculus", "assay": "Anti convulsant activity administered intra peritoneally to mouse for subcutaneous metrazol test at 0.5 hr with dose of 30 mg/kg; 0/1= No of animals protected /No of animals tested", "assay_type": "functional"}, "[26]": {"assay": "Anti convulsant activity administered intra peritoneally to mouse for toxicity at 4 hr with dose of 300 mg/kg; 1/2= No of animals exhibiting toxicity /No of animals tested", "assay_type": "organism-based", "set-up": "dose 300 mg/kg", "settings": "in vivo, ip"}, "[27]": {"assay": "Anti convulsant activity administered intra peritoneally to mouse for toxicity at 0.5 hr with dose of 100 mg/kg; 0/8= No of animals exhibiting toxicity /No of animals tested", "assay_type": "organism-based", "set-up": "dose 100 mg/kg", "settings": "in vivo, ip"}, "[28]": {"system": "Rattus norvegicus", "assay": "Anticonvulsant activity after oral administration of 50 mg/kg dose after 15 min in rats; +++ means 75% of the animals protected", "assay_type": "functional, organism-based", "set-up": "dose 50 mg/kg", "procedure,_shortened": "as §1"}, "[29]": {"system": "Rattus norvegicus", "assay": "Quantitative Anticonvulsant activity administered orally to rat for protective index in maximal electro shock test;TD50/ED50", "assay_type": "functional", "procedure,_shortened": "as §3"}, "[30]": {"system": "Mus musculus", "assay": "Anti convulsant activity administered intra peritoneally to mouse for subcutaneous metrazol test at 0.5 h with dose of 300 mg/kg; 0/1= No of animals protected /No of animals tested", "assay_type": "functional"}, "[31]": {"system": "Rattus norvegicus", "assay": "Anticonvulsant activity after oral administration of 30 mg/kg dose after 30 min in rats; ++ means 50% of the animals protected", "assay_type": "functional, organism-based", "set-up": "dose 30 mg/kg", "procedure,_shortened": "as §1"}, "[32]": {"system": "Rattus norvegicus", "assay": "Anticonvulsant activity after oral administration of 30 mg/kg dose after 4 hr in rats; + means 25% of the animals protected", "assay_type": "functional, organism-based", "set-up": "dose 30 mg/kg", "procedure,_shortened": "as §1"}, "[33]": {"system": "Mus musculus", "assay": "Anti convulsant activity administered intra peritoneally to mouse at maximal electroshock test at 4 hr after the drug administered with dose of 100 mg/kg; 0/1= No of animals protected /No of animals tested", "assay_type": "functional"}}}
{"smiles": "CC1(C)C(C(=O)NC(N)=O)C1(C)C", "note": "[2,2,3,3-TETRAMETHYLCYCLOPROPANECARBONYLUREA]", "values": [{"measurement": "Activity", "setting": "[1]", "value": 1}, {"measurement": "Activity", "setting": "[2]", "value": "100% of the animals protected"}, {"measurement": "Toxicity", "setting": "[3]", "value": 0}, {"measurement": "Activity", "setting": "[4]", "value": 3}, {"measurement": "Anticonvulsant", "setting": "[5]", "value": 1.6}, {"measurement": "Activity", "setting": "[6]", "value": 0}, {"measurement": "ED50", "setting": "[7]", "value": 90, "unit": "mg/kg"}, {"measurement": "Activity", "setting": "[8]", "value": "100% of the animals protected"}, {"measurement": "ED50", "setting": "[9]", "value": 92, "unit": "mg/kg"}, {"measurement": "Ratio", "setting": "[10]", "value": 1.9}, {"measurement": "ED50", "setting": "[11]", "value": 29, "unit": "mg/kg"}, {"measurement": "Activity", "setting": "[12]", "value": 0}, {"measurement": "Activity", "setting": "[13]", "value": 1}, {"measurement": "Activity", "setting": "[14]", "value": 5.9}, {"measurement": "Activity", "setting": "[15]", "value": 0}, {"measurement": "Activity", "setting": "[16]", "value": "100% of the animals protected"}, {"measurement": "Toxicity", "setting": "[17]", "value": 0}, {"measurement": "Activity", "setting": "[18]", "value": 0}, {"measurement": "Activity", "setting": "[19]", "value": 3}, {"measurement": "Activity", "setting": "[20]", "value": 0}, {"measurement": "TD50", "setting": "[21]", "value": 168, "unit": "mg/kg"}, {"measurement": "Activity", "setting": "[22]", "value": "100% of the animals protected"}, {"measurement": "Toxicity", "setting": "[23]", "value": 0}, {"measurement": "Toxicity", "setting": "[24]", "value": 0}, {"measurement": "Activity", "setting": "[25]", "value": 0}, {"measurement": "Toxicity", "setting": "[26]", "value": 1}, {"measurement": "Toxicity", "setting": "[27]", "value": 0}, {"measurement": "Anticonvulsant Activity", "setting": "[28]", "value": "75% of the animals protected"}, {"measurement": "Ratio", "setting": "[29]", "value": 18.5}, {"measurement": "Activity", "setting": "[30]", "value": 0}, {"measurement": "Activity", "setting": "[31]", "value": "100% of the animals protected"}, {"measurement": "Activity", "setting": "[32]", "value": "100% of the animals protected"}, {"measurement": "Activity", "setting": "[33]", "value": 0}]}
